EBI2 antag: EBI2 (human) antagonism. actives 0.81% (n = 360,000). AID 651636. inhibition, % at 5 µM. EBI2 beta-arrestin recruitment, luminescence, 7a,25-OHC stimulated; in the data active = inhibition above about 38%;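 note: enzyme fragment complementation signal reports receptor beta-arrestin coupling in cells; 0% = agonist plus DMSO wells and 100% = wells without agonist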
CXCR6 inh: CXCR6 (human) receptor inhibition; actives 0.36% (n = 360,000); CHO-K1 PathHunter CXCR6 beta-arrestin, luminescence; AID 602244; O00574; inhibition, % at 20 µM; in the data active = inhibition above about 34%, passing the limit was not always enough;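 note: antagonist mode with CXCL16 agonist at 10 nM final; 0% = 10 nM CXCL16 with DMSO and 100% = unstimulated wells without agonist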
Target sequence (O00574 whole entry, looked up): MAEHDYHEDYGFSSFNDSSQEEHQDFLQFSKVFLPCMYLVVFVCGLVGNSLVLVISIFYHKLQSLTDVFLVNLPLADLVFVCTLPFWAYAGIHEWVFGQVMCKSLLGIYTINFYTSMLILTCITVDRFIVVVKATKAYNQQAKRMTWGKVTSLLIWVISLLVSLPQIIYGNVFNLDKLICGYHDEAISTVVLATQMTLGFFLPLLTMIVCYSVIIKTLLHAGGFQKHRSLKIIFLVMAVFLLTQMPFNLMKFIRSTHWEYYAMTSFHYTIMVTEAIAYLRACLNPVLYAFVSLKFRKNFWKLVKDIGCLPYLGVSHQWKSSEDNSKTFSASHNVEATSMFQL
TAG inh: triacylglycerol accumulation inhibition. H9c2 cells, Nile Red lipid (TAG) fluorescence; cells loaded with 200 µM oleic acid. actives 0.66% (n = 230,000). inhibition, % at 12.5 µM. AID 651582;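 active = pattern-corrected inhibition of lipid staining of at least 50% with the nuclear-stain viability signal not falling by more than 50%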;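 note: 0% = DMSO wells and 100% = triacsin C control wells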
APJ antag: APJ receptor antagonism | P35414 | CHO-K1 APJ beta-arrestin complementation, luminescence | inhibition, % at 20 µM | actives 0.32% (n = 330,000);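 active = inhibition above about 40% at 20 µM, limit read from the data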;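 note: cells challenged with 10 nM apelin-13 agonist together with compound; plate controls were apelin-13 plus DMSO wells for no effect and DMSO wells lacking apelin-13 for full effect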
APJ ag: APJ receptor agonism; CHO-K1 APJ PathHunter beta-arrestin, luminescence; 0% DMSO wells, 100% apelin; activation, % at 20 µM; actives 0.11% (n = 330,000);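 active = activation more than six SD over the plate average, tested at 20 µM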;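 note: 0% = DMSO alone and 100% = apelin-13 at 10 nM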
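Assay system: engineered CHO-K1 APJ arrestin reporter cells; Amount: 1000 CHO-K1 reporter cells seeded per well; Dosing: one dose, 20 µM compound, 1% DMSO; Times: compound stimulation 90 min at 25 °C, detection 60 min; Measured by: luminescent beta-gal fragment complementation, chemiluminescent substrate; Read-out: APJ–arrestin association signal; Controls: DMSO vs Apelin-13 10 nM.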
CCR6 antagonist: blocks CCL20-driven beta-arrestin recruitment at human CCR6. CHO-K1 CCR6 PathHunter beta-arrestin, luminescence, CCL20-stimulated. actives 0.49% (n = 340,000). inhibition, % at 20 µM;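 active = compounds whose inhibition of the agonist-driven luminescence signal at 20 µM reaches about 50%, limit read from the data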;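 note: cells stimulated with CCL20 at 14 nM final; plate controls were DMSO with CCL20 for no effect and DMSO without agonist for full effect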
Numbers without * were called inactive; x = not tested or not shown. The list is not random: actives were taken first. Their share in the collection is about 1.9%.

SMILES	EBI2 antag	CXCR6 inh	TAG inh	APJ antag	APJ ag	CCR6 antagonist
O=[N+]([O-])c1ccc(C=NNc2ccccc2)cc1	9	18	-8	x	x	50*
CC(=O)Nc1sc2c(c1-c1nc3ccccc3s1)CCN(C(C)C)C2	13	1	92*	5	-6	1
Oc1[nH]c2ccccc2c1N=Nc1nc2ccccc2s1	14	28	x	37	-8	58*
Cc1cc(NC(=O)COC(=O)CNS(=O)(=O)c2c(F)cc(F)cc2Br)no1	-1	1	10	-1	-3	5
CCOC(=O)CN(C(=O)CSc1nnc(COc2ccc(OC)cc2)n1C)c1ccccc1	52*	-17	-6	5	-3	22
COc1cc(/C=C2/CC/C(=C/c3ccc(O)c(OC)c3)C2=O)ccc1O	15	55*	5	2	-6	61*
CCCS(=O)(=O)NC(=O)C1(C)CCN(C(=O)c2cc(C)nn2C(C)(C)C)C1 (centres undefined)	-5	4	8	x	x	x
CCOc1ccc(S(=O)(=O)Nc2nc3ccccc3nc2Nc2ccc(N3CCOCC3)cc2)cc1	-2	2	x	-10	0	8
C=C1CC(COc2ccc3c(C)c(Cl)c(=O)oc3c2)(c2ccccc2)OC1=O (centres undefined)	56*	37*	77	x	x	40
CC1=CC(=O)C(Sc2ccc(C)cc2)=CC1=O	35	92*	-41	x	x	x
CC1(O)CC(c2ccc(Cl)cc2)=NN1C(=O)c1ccc(Cl)cc1 (centres undefined)	17	28	x	4	-4	57*
CCOC(=O)[C@]12CCCC=C1N(Cc1ccco1)C(=O)[C@H](CC(=O)N1CCCC1)C2	1	-1	x	x	x	x
Cc1ccc2nsnc2c1NC(=O)CCl	-6	-1	13	6	-3	-5
Cc1ccccc1NC(=S)Nc1cccc2cnccc12	-12	-8	-10	-42	16*	10
O=C(N[C@@H](Cc1ccccc1)C(=O)NCc1ccc(F)cc1)C1CCNCC1	-8	-11	x	12	-3	4
COc1ccc(Nc2c([N+](=O)[O-])ccc3c2=NC2(CCCCC2)N=3)cc1	61*	-3	22	-20	-1	10
CN(C)S(=O)(=O)c1cccc(CSCc2cccc(S(=O)(=O)N(C)C)c2)c1	5	0	x	4	1	11
COc1cccc(N2CCN(C(=O)c3cc4ccc(OC)cc4[nH]3)CC2)c1	16	-4	x	-20	-1	11
CC(C)NS(=O)(=O)c1ccc(OCC(=O)N(C)Cc2ccccc2)cc1	2	4	x	-22	-5	8
CCOc1ccc(C(=O)Nc2ccc(S(=O)(=O)N3C[C@@H]4C[C@@H](C3)c3cccc(=O)n3C4)cc2)cc1	15	12	x	7	0	7
COc1ccc(CC(=O)NCc2cccc(Cl)c2)cc1S(=O)(=O)N1CCOCC1	-1	1	-5	x	x	x
CC1(C)CN(c2ccccc2)C(=O)[C@H]1CC(=O)Nc1ccccc1	-1	-3	0	x	x	x
Cc1cc2c(cc1C)NC(c1c(C)n(C)n(-c3ccccc3)c1=O)C1=C(CC(C)(C)CC1=O)N2 (centres undefined)	16	12	5	8	-1	77*
Cc1ccc(C(=O)N/C(=C\c2ccc(-c3ccc(Br)cc3)o2)C(=O)NCCCN(C)C)cc1	-16	12	33	18	-1	70*
O=C(Oc1c(CN2CCOCC2)cc(Cl)c2cccnc12)c1ccccc1Cl	53*	28	110	11	-2	42
SMILES	EBI2 antag	CXCR6 inh	TAG inh	APJ antag	APJ ag	CCR6 antagonist
COCCN(C(=O)COC(=O)CCOc1ccccc1C)c1c(N)n(Cc2ccccc2)c(=O)[nH]c1=O	-1	1	-4	-46	0	-7
O=C(Nc1nc(-c2ccc(Cl)cc2)cs1)NC1CCCCC1	20	-21	15	-3	0	-3
Cc1sc(/C=C2\C(=O)ON=C2c2ccccc2)cc1Br	x	x	x	2	-3	x
CCOC(=O)N1CCN(C(=O)c2ccc(Cn3c(=S)[nH]c4cc(OCC)c(OCC)cc4c3=O)cc2)CC1	-34	-8	-24	-4	27*	-29
Nc1nn(-c2ccccc2)c(N)c1N=Nc1ccc2c(c1)OCO2	4	8	x	5	-3	18
CC(c1ccccc1)N1CC(C(=O)N2CCCC(C(N)=O)C2)CC1=O (centres undefined)	-16	-4	2	-6	-8	-1
CCOC(=O)c1cnn(-c2nc(-c3ccccc3)cs2)c1C(F)(F)F	x	x	x	-3	-3	-7
N#Cc1c(N2CCN(C(=O)c3ccccc3Cl)CC2)nc(-c2ccccc2)c2c1CCCC2	15	16	-30	22	1	17
CC(C)COCc1ccc(O)c2ncccc12	44*	17	45	2	-3	33
Oc1c(Cl)cc(Cl)c2cccnc12	11	49*	x	x	x	63*
CC1C(c2ccccc2)N(C)C(c2ccccc2)C(C)C1(O)C#Cc1ccccc1 (centres undefined)	22	6	x	5	-3	50*
O=C(c1cc2cc(Cl)ccc2[nH]1)N1CCCCC1	27	-5	9	17	-2	13
C=C1CC2(OC1=O)c1ccccc1CCc1ccccc12	30	45*	116	x	x	68*
CC1=C(C(=O)Nc2ccccc2)C2(CCCCC2)C(C#N)=C(SCC(N)=O)N1	-8	3	4	0	-1	-3
O=S(=O)(Nc1cccc2ncccc12)c1cccs1	60*	79*	x	88*	-14	88*
CC1CC(C)CN(S(=O)(=O)c2ccc(C(=O)N(C)Cc3ccccc3)cc2)C1 (centres undefined)	-1	3	-6	2	-4	3
O=C(NC1CCN(Cc2ccccc2)CC1)c1cccc(S(=O)(=O)Nc2ccc(SC(F)F)cc2)c1	3	1	-8	-4	-1	0
COc1ccc(/C=C2\CN(Cc3ccccc3)C/C(=C\c3ccc(OC)c(O)c3)C2=O)cc1O	-7	52*	x	11	2	20
CC(=O)Nc1ccc(NCCc2ccco2)cc1	-13	-1	x	x	x	x
C=CCn1c(Sc2ncc([N+](=O)[O-])s2)n[nH]c1=O	6	42*	10	31	11	56*

High-throughput results from PubChem BioAssay.
